An excerpt weighted towards active compounds, which were near 3.4% of everything screened.
MC4R antagonist: antagonists of human melanocortin 4 receptor (MC4R); P32245; MC4R-expressing cells, MTII-stimulated cAMP, LANCE TR-FRET; inhibition, % at 6.5 µM; 360,000 tested, 0.48% active; AID 540295;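 active means inhibition above its plate's cutoff, the mean of tested wells on that plate plus 3 SD, cut at about 29% in these data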;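 further: 0% = Melanotan II alone and 100% = Melanotan II plus saturating MCL0020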
Target sequence (P32245 whole entry, looked up): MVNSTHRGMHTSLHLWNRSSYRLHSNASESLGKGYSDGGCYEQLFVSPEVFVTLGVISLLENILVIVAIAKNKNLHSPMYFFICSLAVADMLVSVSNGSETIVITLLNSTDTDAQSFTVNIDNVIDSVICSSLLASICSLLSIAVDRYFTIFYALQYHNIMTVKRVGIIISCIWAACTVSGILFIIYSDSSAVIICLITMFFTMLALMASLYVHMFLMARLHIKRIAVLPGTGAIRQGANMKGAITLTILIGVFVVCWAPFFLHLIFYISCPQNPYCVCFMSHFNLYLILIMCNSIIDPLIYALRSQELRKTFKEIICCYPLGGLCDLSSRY
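System – human MC4R-expressing U2OS cells · Also added – Melanotan II · Dosing – one concentration, 6.5 µM nominal · Timing – 30-min compound, 1-h challenge, 1-h detection, room temperature · Measured by – Eu-cAMP/anti-cAMP TR-FRET, emission 671 nm · Replicates – singlicate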
TMEM16A act: mouse TMEM16A channel activation, primary screen | Q8BHY3 | HEK293 TMEM16A/YFP-H148Q/I152L, iodide quench fluorescence; hits give low values | B-score at 10 µM | 340,000 tested, 0.3% active;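 active means fluorescence-ratio B-score plate-corrected deviation score at least 3 library SD below zero, with starting fluorescence score within 5 deviations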;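 further: channel opened by trigger with iodide after compound preincubation; score built on the fluorescence ratio of max minus min over baseline; more negative score means more quench and so TMEM16A activation or potentiation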
MC4R barr agon: human MC4R agonism via beta-arrestin; AID 540308; activation, % at 8.9 µM; P32245; 360,000 tested, 0.98% active; U2OS MC4R beta-arrestin complementation, luminescence; percent of melanotan II response, DMSO zero;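 active means activation above a per-plate cutoff, the mean activation of sample wells on that plate plus 3 SD, cut at about 8% in these data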
TMEM16A inh: blocks the mouse calcium-activated chloride channel TMEM16A; Q8BHY3; HEK293 TMEM16A/YFP iodide influx fluorescence, ionomycin; normalized B-score (activity score, 25-100; higher = stronger inhibition) at 10 µM; 310,000 tested, 1.2% active;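 active means ratio plate-corrected score three or more library SD toward inhibition, starting fluorescence score within five deviations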;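 further: score derived from kinetic fluorescence span divided by baseline fluorescence per well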
beta cell repl: induces beta-cell replication in MIN6 cells; MIN6 cells proliferation, ATPlite luminescence, 48 h; cells starved in 0.2% serum; 100% = growth in 10% serum; proliferation, % at 10 µM; 330,000 tested, 0.29% active;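 active means compounds whose signal lies at least 3.5 SD above the mean of all wells on their plate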;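 further: 0% = DMSO-treated cells in low-serum medium and 100% = 10% serum control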
HTR2A ag: activates the mouse 5-HT2A serotonin receptor; P35363; CHO-K1 mHTR2A beta-arrestin complementation, luminescence; percent of 30 µM serotonin response; activation, % at 7.6 µM; 360,000 tested, 0.66% active; AID 624169;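 active means activation above a run cutoff, the mean activation of all tested compounds plus 3 SD, cut at about 14% in these data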;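 further: 0% = plate median of compound wells and 100% = 30 µM serotonin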
U2OS cAMP counter: counter-screen for MC4R antagonists: nonselective cAMP signaling inhibitors. shares compounds with MC4R antagonist. parental U2OS, forskolin cAMP, LANCE TR-FRET. inhibition, % at 6.5 µM. 1,600 tested, 26% active. AID 602193;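 active means mean inhibition over triplicates above the low-control well mean plus 3 SD, set per campaign, cut at about 13% in these data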;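 further: signal is single emission at 671 nm which falls as cellular cAMP rises; 0% = forskolin-stimulated wells and 100% = buffer without forskolin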
MC4R cAMP antag: human MC4R cAMP antagonism confirmation; MC4R-expressing cells, MTII-stimulated cAMP, TR-FRET; shares compounds with MC4R antagonist; AID 602195; inhibition, % at 6.5 µM; 1,600 tested, 27% active; in the data active means inhibition above about 29%;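 further: 0% = agonist stimulated wells alone and 100% = agonist stimulated wells plus saturating reference antagonist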
MC4R barr ag: human MC4R beta-arrestin agonism confirmation | shares compounds with MC4R barr agon | U2OS MC4R beta-arrestin recruitment, luminescence; scaled DMSO 0%, Melanotan II 100% | activation, % at 8.9 µM | 2,400 tested, 31% active | AID 602192;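 active means mean activation across replicates above the hit cutoff set in the earlier primary screen, cut at about 8% in these data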
MOR-DOR barr ag: counter-screen for MC4R agonists: agonists of mu-delta opioid heterodimer | shares compounds with MC4R barr agon | U2OS PathHunter beta-arrestin, beta-gal luminescence; percent of deltorphin B response, DMSO zero | activation, % at 9.2 µM | 2,400 tested, 5.8% active | AID 602194;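 active means mean activation across replicates exceeds the hit threshold derived in the earlier primary screen, cut at about 18% in these data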;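 further: 100% = deltorphin B at 0.9 µM final and 0% = DMSO alone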
* hit, by the source's call; i = inactive; · = no result shown.

SMILES | MC4R antagonist | TMEM16A act | MC4R barr agon | TMEM16A inh | beta cell repl | HTR2A ag | U2OS cAMP counter | MC4R cAMP antag | others
Cc1noc(C(=O)Nc2cccc(O)c2)c1Cl | 29.4* | i | 0.6 | i | -1.8 | -0.3 | 3.8 | -3.1
O=C(Nc1cccc(C(=O)N2CCN(Cc3ccccc3)CC2)c1)c1ccccc1 | 16.9 | i | 0.3 | i | 0.0 | 1.5 | · | ·
FC(F)Oc1ccc(-n2cc(-c3ccc(Cl)cc3)[n+]3c2CCCCC3)cc1 | 28.7* | i | -1.1 | i | -4.0 | -1.9 | -1.3 | -5.2
CN1CCN(C(=O)/C=C/c2cn(-c3ccccc3)nc2-c2ccc3c(c2)OCCO3)CC1 | 36.0* | i | -0.7 | i | -5.5 | -5.3 | 7.0 | 23.4
COC(=O)COc1ccc(S(=O)(=O)N2CCN(c3ccc(OC)cc3)CC2)cc1 | 30.1* | i | -1.3 | i | -4.3 | -0.5 | 17.9* | 46.4*
CNC(=S)N/N=C/c1c(C)c(C(=O)c2ccc(F)cc2)n2ccccc12 | -7.8 | i | -0.6 | i | -4.0 | -2.3 | · | ·
COc1ccc(NC(=O)Cn2c([N+](=O)[O-])cnc2C)c(OC)c1 | -3.4 | · | -1.2 | · | · | 5.1 | · | ·
COc1cccc(CNC(=O)c2cc(C3CC3)nc3c2cnn3C(C)C)c1 | 3.8 | i | 1.0 | · | 1.9 | -12.8 | · | ·
CC(=O)n1cc(N(C(=O)CCl)c2ccc(Cl)cc2)c2ccccc21 | 42.1* | i | 13.0* | i | -4.0 | -0.9 | -16.6 | 51.9* | MC4R barr ag=5.6;MOR-DOR barr ag=51.1*
Cc1c(C)c(C)c(S(=O)(=O)Nc2ccc3[nH]c(=O)[nH]c3c2)c(C)c1C | 3.6 | i | -0.4 | i | -0.6 | -4.9 | · | ·
CCOc1ccccc1-c1nc(-c2ccc(NC(=O)Cc3ccccc3OC)cc2)no1 | 4.4 | i | -1.3 | i | -3.1 | -1.6 | · | ·
CNC(=O)COC(=O)c1ccc2c(c1)NC(=O)C1CCCN21 (centres undefined) | · | · | · | i | -0.5 | · | · | ·
O=C(NCc1ccco1)C(c1ccccc1)N(C(=O)Cc1cccs1)c1cccnc1 (centres undefined) | 29.5* | i | -2.8 | i | 2.8 | -2.8 | -1.0 | 2.8
COc1cc(-c2cnc3c(NC=O)cc(-c4cccnc4)cn23)cc(OC)c1OC | -53.4 | · | 1.1 | · | · | 6.0 | · | ·
CCOC(=O)c1ccc(NC(=O)NCc2ccccc2OC)cc1 | 30.4* | i | -0.8 | i | -0.1 | -6.1 | 1.7 | 4.0
O=C(Nc1nc2ccccc2[nH]1)c1ccc(Cl)c(S(=O)(=O)N2CCCC2)c1 | 29.0* | i | -1.4 | i | -2.1 | 3.1 | 10.5 | 7.3
CCOc1ncccc1C(=O)Nc1ccc2c(c1)OCCCO2 | -3.5 | i | 2.7 | · | 3.1 | 10.2 | · | ·
O=C(/C=C/c1ccco1)Nc1cccc(C(=O)Nc2ccccc2C(=O)O)c1 | -3.2 | i | 1.1 | i | -3.6 | 3.4 | · | ·
O=C1C(=O)N(c2ccccn2)C(c2cccc(F)c2)/C1=C(/O)c1ccccc1 (centres undefined) | 29.4* | i | 1.1 | i | 3.7 | -3.4 | -1.9 | -23.2
CCOCCCNC(=O)c1cc(-c2ccc(Br)s2)nc2ccccc12 | 37.4* | i | -0.8 | i | 2.2 | 5.8 | 33.4* | 62.8*
COC(=O)c1ccc2c(=O)n(Cc3ccco3)c(SCC(=O)Nc3ccccc3Cl)nc2c1 | 29.0* | i | 0.2 | i | -0.7 | 1.6 | -3.1 | -4.9
C[C@@H]1CCCCO[C@H](CN(C)S(=O)(=O)c2cn(C)cn2)[C@@H](C)CN([C@H](C)CO)C(=O)c2cc(NC(=O)c3ccncc3)ccc2O1 | 17.2 | · | 1.4 | · | · | 4.1 | · | ·
CCc1nc2c(OCC(=O)C(C)(C)C)cccn2c1N(C)C(=O)C(C)C | 4.1 | · | 0.5 | · | · | 3.0 | · | ·
Cc1cc(NC(=O)/C(C#N)=C/c2ccc(-c3ccc(SC(F)F)cc3)o2)n(-c2ccccc2)n1 | 36.2* | i | -2.4 | i | -4.3 | 0.8 | 1.6 | -5.6
COc1ccc([C@H]2CC(=O)C=C(c3ccnc4ccc(Cl)cc34)C2)cc1 | 0.0 | i | 0.5 | · | -7.3 | 4.0 | · | ·
SMILES | MC4R antagonist | TMEM16A act | MC4R barr agon | TMEM16A inh | beta cell repl | HTR2A ag | U2OS cAMP counter | MC4R cAMP antag | others
COCCN(C(=O)c1csnn1)C(C(=O)NC1CCCC1)c1ccccc1F (centres undefined) | 29.2* | i | -0.1 | i | 0.0 | 2.5 | -1.5 | -8.7
COc1ccc(CCCNC(=O)C2(C)Cc3c(-c4ccc(NC(C)=O)cc4)ccnc3O2)cc1 (centres undefined) | 34.0* | · | 1.9 | · | · | 4.4 | 3.2 | 2.9
Cc1cc(N2CCN(C)CC2)nc(=S)[nH]1 | 29.0* | i | -1.5 | i | 1.0 | 1.5 | 0.4 | -4.3
C#CCOCCOCCOCCNc1nc(N2CCN(C(=O)CCCCCCCCCCNC(=O)[C@H](CCCCN)n3cc(CCO)nn3)CC2)nc(N2CCN(C(=O)CCCCCCCCCCNC(=O)[C@H](CCCCN)n3cc(CCCC(=O)O)nn3)CC2)n1 | 9.2 | i | -0.8 | i | -2.2 | -1.4 | · | ·
CC1CC(C)CN(C(=O)Nc2ccc(Br)cc2)C1 (centres undefined) | 30.3* | i | 2.0 | i | -1.6 | -6.0 | -3.3 | -7.7
COc1ccc(C(=O)OCC(=O)NC(C)CCc2ccccc2)cc1OC (centres undefined) | 31.0* | i | 0.6 | i | 2.7 | 1.3 | -0.7 | 2.2
CCC1(C)Cc2ccccc2-c2[nH]c(=S)[nH]c(=O)c21 (centres undefined) | 29.3* | i | -0.8 | i | 2.4 | 2.3 | 19.7* | 46.5*
CCN1C[C@@H]2[C@@H]3C(=O)N(C)C(=O)[C@@H]3[C@](Cc3ccccc3)(C1=O)N2C(=O)c1ccc(F)cc1 | 13.3 | i | 1.8 | · | · | -4.3 | · | ·
Cc1c(C(=O)O)c2cc(O)ccc2n1-c1ccccc1 | -0.8 | i | -1.6 | i | -1.7 | -3.5 | · | ·
O=C(CCn1c(=O)oc2ccccc21)Nc1cccc(Br)c1 | -3.6 | i | -1.2 | i | -2.7 | -8.1 | · | ·
COc1cccc(NC(=O)C2(C)CCN2C(=O)Cc2cccc3ccccc23)c1 (centres undefined) | 4.2 | · | -1.1 | · | · | -2.3 | · | ·
CSCCC(NC(=O)c1cccc(C)c1)C(=O)OCN1C(=O)c2ccccc2C1=O (centres undefined) | 29.6* | i | -2.1 | i | 0.1 | 3.3 | 10.5 | 40.8*
CCCNC(=O)c1ccc(N2CCC3(CC2)CC(c2ccccc2)=NO3)c(NC(=O)c2ccco2)c1 | 33.4* | i | -1.3 | i | -5.8 | 5.9 | 5.4 | 17.0
